Assay results published in ChEMBL document CHEMBL1641399, “Phytochemical investigations of Stemona curtisii and synthetic studies on stemocurtisine alkaloids” (2010).
Converted amounts (≈) assume the structure as drawn.

Assays:
[1] = test system: Escherichia coli; assay: Antimicrobial activity against Escherichia coli; assay type: functional
[2] = test system: Klebsiella pneumoniae; assay: Antimicrobial activity against Klebsiella pneumoniae; assay type: functional
[3] = test system: Staphylococcus aureus; assay: Antimicrobial activity against Staphylococcus aureus; assay type: functional
In short: (§1)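 Antibacterial MIC determination in µg/mL against a bacterial panel that includes Streptococcus pyogenes, with gentamicin as positive control; otherwise run by a literature procedure.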

[4] = test system: Staphylococcus aureus; assay: Antimicrobial activity against methicillin-resistant Staphylococcus aureus; assay type: functional; in short: as §1
[5] = test system: Streptococcus pyogenes; assay: Antimicrobial activity against Streptococcus pyogenes; assay type: functional
In short: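 Antibacterial test read as MIC (µg/mL), following a previously published procedure, with gentamicin run as positive control.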

[6] = test system: Candida albicans; assay: Antimicrobial activity against Candida albicans; assay type: functional
In short: (§2)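 Antifungal test read as MIC (µg/mL), following a previously published procedure, with amphotericin B run as positive control.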

[7] = test system: Cryptococcus neoformans; assay: Antimicrobial activity against Cryptococcus neoformans; assay type: functional; in short: as §2
[8] = molecular target: Acetylcholinesterase (Homo sapiens) (UniProt P22303)
Acetylcholinesterase (Homo sapiens), sequence (P22303 whole entry): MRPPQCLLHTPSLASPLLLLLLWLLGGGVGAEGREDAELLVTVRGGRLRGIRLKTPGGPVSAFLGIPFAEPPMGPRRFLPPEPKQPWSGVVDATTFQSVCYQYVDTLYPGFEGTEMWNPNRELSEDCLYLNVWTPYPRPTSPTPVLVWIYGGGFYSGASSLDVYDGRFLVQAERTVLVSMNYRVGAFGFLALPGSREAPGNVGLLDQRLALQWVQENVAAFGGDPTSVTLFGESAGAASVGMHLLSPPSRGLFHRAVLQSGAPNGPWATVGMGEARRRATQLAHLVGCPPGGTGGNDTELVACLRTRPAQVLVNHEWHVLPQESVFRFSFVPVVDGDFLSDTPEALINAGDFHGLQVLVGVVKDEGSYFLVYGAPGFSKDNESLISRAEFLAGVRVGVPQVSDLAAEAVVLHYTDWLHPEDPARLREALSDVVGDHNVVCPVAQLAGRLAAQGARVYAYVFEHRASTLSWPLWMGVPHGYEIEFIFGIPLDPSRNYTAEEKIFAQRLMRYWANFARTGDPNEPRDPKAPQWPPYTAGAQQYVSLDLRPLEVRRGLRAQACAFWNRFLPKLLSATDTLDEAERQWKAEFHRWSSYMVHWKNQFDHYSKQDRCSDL

| Compound | MIC [1] | MIC [2] | MIC [3] | MIC [4] | MIC [5] | MIC [6] | MIC [7] | MIC [8] |
| --- | --- | --- | --- | --- | --- | --- | --- | --- |
| GENTAMICIN | 250 µg/mL | 250 µg/mL | 250 µg/mL | 250 µg/mL | 250 µg/mL | 250 µg/mL | 250 µg/mL |  |
| CC/C=C/C12C3CC4C5[C@@H](C)/C(=C6/OC(=O)C(C)=C6OC)O[C@]5(O3)C1CCN42 (some centres undefined) |  |  |  |  |  |  |  | 5 ng |
| COc1cc(-c2cc3c(O)cccc3o2)c(C)c(OC)c1C [STEMOFURAN J] | 250 µg/mL (≈ 838 µM) | 250 µg/mL (≈ 838 µM) | 250 µg/mL (≈ 838 µM) | 250 µg/mL (≈ 838 µM) | 250 µg/mL (≈ 838 µM) | 250 µg/mL (≈ 838 µM) | 250 µg/mL (≈ 838 µM) |  |
| COc1c(C)c(O)c(C)c(-c2cc3c(O)cccc3o2)c1C [STEMOFURAN F] | 250 µg/mL (≈ 838 µM) | 250 µg/mL (≈ 838 µM) | 250 µg/mL (≈ 838 µM) | 250 µg/mL (≈ 838 µM) | 250 µg/mL (≈ 838 µM) | 250 µg/mL (≈ 838 µM) | 250 µg/mL (≈ 838 µM) |  |
| C[C@@H]1[C@H](O)[C@@H](C)/C=C/C=C/C=C/C=C/C=C/C=C/C=C/[C@H](O[C@@H]2O[C@H](C)[C@@H](O)[C@H](N)[C@@H]2O)C[C@@H]2O[C@](O)(C[C@@H](O)C[C@@H](O)[C@H](O)CC[C@@H](O)C[C@@H](O)CC(=O)O[C@H]1C)C[C@H](O)[C@H]2C(=O)O [AMPHOTERICIN B] | 250 µg/mL (≈ 271 µM) | 250 µg/mL (≈ 271 µM) | 250 µg/mL (≈ 271 µM) | 250 µg/mL (≈ 271 µM) | 250 µg/mL (≈ 271 µM) | 250 µg/mL (≈ 271 µM) | 250 µg/mL (≈ 271 µM) |  |
| COc1cc(-c2cc3c(O)cccc3o2)c(C)c(O)c1C [STEMOFURAN E] | 250 µg/mL (≈ 879 µM) | 250 µg/mL (≈ 879 µM) | 250 µg/mL (≈ 879 µM) | 250 µg/mL (≈ 879 µM) | 250 µg/mL (≈ 879 µM) | 250 µg/mL (≈ 879 µM) | 250 µg/mL (≈ 879 µM) |  |
| COc1c(C)c(O)c(C)c(-c2cc3ccccc3o2)c1C [STEMOFURAN K] | 250 µg/mL (≈ 885 µM) | 250 µg/mL (≈ 885 µM) | 250 µg/mL (≈ 885 µM) | 250 µg/mL (≈ 885 µM) | 250 µg/mL (≈ 885 µM) | 250 µg/mL (≈ 885 µM) | 250 µg/mL (≈ 885 µM) |  |
| CC[C@H](O)[C@@H]1CC[C@@H]2O[C@@]34CCC[N+]1([O-])[C@@H]2[C@H]3[C@H](C)/C(=C1/OC(=O)C(C)=C1OC)O4 (some centres undefined) |  |  |  |  |  |  |  | 100 ng |
